CXCR6 inh – inhibitors of human CXCR6 receptor | O00574 | CHO-K1 PathHunter CXCR6 beta-arrestin, luminescence | inhibition, % at 20 µM | 0.36% of 360,000 active | AID 602244; in the data active = inhibition above about 34%, passing the limit was not always enough;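 note: antagonist mode with CXCL16 agonist at 10 nM final; 0% = 10 nM CXCL16 with DMSO and 100% = unstimulated wells without agonist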
EBI2 block – antagonists of human EBI2 receptor; EBI2 beta-arrestin recruitment, luminescence, 7a,25-OHC stimulated; inhibition, % at 5 µM; 0.81% of 360,000 active; in the data active = inhibition above about 38%;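 note: enzyme fragment complementation signal reports receptor beta-arrestin coupling in cells; 0% = agonist plus DMSO wells and 100% = wells without agonist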
APJ ag – activates the human apelin receptor APJ. P35414. CHO-K1 APJ PathHunter beta-arrestin, luminescence; 0% DMSO wells, 100% apelin. activation, % at 20 µM. 0.11% of 330,000 active. AID 2520;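 active = activation more than six SD over the plate average, tested at 20 µM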;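 note: 0% = DMSO alone and 100% = apelin-13 at 10 nM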
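Material: engineered CHO-K1 APJ arrestin reporter cells; amount: 1000 CHO-K1 reporter cells seeded per well; incubation: compound stimulation 90 min at 25 °C, detection 60 min; signal: luminescent beta-gal fragment complementation, chemiluminescent substrate; read-out basis: APJ agonist activity; controls: DMSO-only wells as negative, 10 nM Apelin-13 as positive control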
CCR6 antag – blocks CCL20-driven beta-arrestin recruitment at human CCR6; AID 493098; 0.49% of 340,000 active; inhibition, % at 20 µM; P51684; CHO-K1 CCR6 PathHunter beta-arrestin, luminescence, CCL20-stimulated;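 active = compounds whose inhibition of the agonist-driven luminescence signal at 20 µM reaches about 50%, limit read from the data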;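 note: cells stimulated with CCL20 at 14 nM final; plate controls were DMSO with CCL20 for no effect and DMSO without agonist for full effect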
Target sequence (P51684 whole entry, looked up): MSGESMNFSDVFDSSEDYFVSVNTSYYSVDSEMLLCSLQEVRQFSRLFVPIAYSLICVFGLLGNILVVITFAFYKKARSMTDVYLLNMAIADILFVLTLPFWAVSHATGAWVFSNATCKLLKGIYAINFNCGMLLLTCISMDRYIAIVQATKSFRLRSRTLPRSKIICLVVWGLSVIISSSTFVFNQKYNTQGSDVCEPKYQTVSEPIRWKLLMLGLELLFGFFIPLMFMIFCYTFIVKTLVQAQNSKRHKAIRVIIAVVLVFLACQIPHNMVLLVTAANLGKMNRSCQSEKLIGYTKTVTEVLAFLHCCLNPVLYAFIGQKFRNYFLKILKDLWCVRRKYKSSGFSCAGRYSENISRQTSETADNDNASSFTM
APJ antag – APJ receptor antagonism; P35414; CHO-K1 APJ beta-arrestin complementation, luminescence; inhibition, % at 20 µM; 0.32% of 330,000 active; AID 2521;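 active = inhibition above about 40% at 20 µM, limit read from the data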;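 note: cells challenged with 10 nM apelin-13 agonist together with compound; plate controls were apelin-13 plus DMSO wells for no effect and DMSO wells lacking apelin-13 for full effect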
EBI2 conf – EBI2 (human) antagonism, single concentration confirmation. shares compounds with EBI2 block. EBI2 beta-arrestin luminescence, 7a,25-OHC antagonism. inhibition, % at 5 µM. 29% of 2,400 active. AID 651997;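 active = inhibition of at least 50%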
EBI2 agonist – activates EBI2, counter-screen for EBI2 antagonists; shares compounds with EBI2 block; EBI2-expressing cells, agonist mode, luminescence, 60 min; 0% vehicle, 100% 7α,25-dihydroxycholesterol control; activation, % at 5 µM; 2,400 tested, under 10 active; AID 652000;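 active = activation of at least 50%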
bGal counter – counter-screen for EBI2 antagonists: E. coli beta-galactosidase inhibition | shares compounds with EBI2 block | purified beta-galactosidase, luminescent Galacton Star, 15 min | inhibition, % at 5 µM | 1% of 2,400 active;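 active = replicate-average signal at least 3 plate SD below neutral wells, shown as high inhibition, flagging enzyme-inhibiting false positives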;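 note: 0% = DMSO wells with enzyme and 100% = wells lacking enzyme; higher means stronger loss of beta-gal luminescence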
The depositor's hits bear a star; / = no result given. Hits are enriched below; roughly 1.5% of the tested compounds scored in any of these assays.

SMILES	CXCR6 inh	EBI2 block	APJ ag	CCR6 antag	APJ antag	EBI2 conf	EBI2 agonist	bGal counter
N#Cc1cc2c(nc1SCC(=O)Nc1sc3c(c1C#N)CCC3)CCCCCC2	7	47*	-5	2	6	19	1	6
COc1cccc(NC(=O)C2(C)CCN2CCc2ccccc2)c1 (stereo unspecified)	1	11	/	/	/	/	/	/
CCOc1ccc(NC(=O)c2ccncc2)cc1	-5	-2	-4	-18	-9	/	/	/
COc1ccccc1/C=C/CN1CCC(Oc2cc(C(=O)NC3CC3)ccc2OC)CC1	7	12	-3	19	12	/	/	/
COC(=O)c1ccc(N2CCC(c3cc(-c4ccc(OC)cc4)n[nH]3)CC2)c([N+](=O)[O-])c1	10	50*	-3	26	5	6	0	6
COc1ccc(-c2noc(N3CCC(C(=O)NCc4ccc(Cl)cc4)CC3)n2)cc1	-6	47*	-1	-10	-3	14	-2	-15
COC(=O)[C@@]1(Cc2ccc(F)cc2)[C@H]2C(CC(=O)C(=O)N3CCCC3)C(=O)C[C@H]2CN1C(=O)c1ccccc1 (stereo partly specified)	7	-12	/	/	/	/	/	/
CS(=O)(=O)c1ccc(Cl)c(NC(=O)COC(=O)CNC(=O)c2ccc3ccccc3c2)c1	-4	7	-2	9	24	/	/	/
CC(C)C[C@H]1CNC(=S)N1C[C@H]1CCCN1C[C@H](CC(C)C)N1C[C@H](Cc2ccc(O)cc2)N(CC2CCCCCC2)C1=S	8	60*	/	/	/	25	-1	-14
O=C(CSc1ccc(Cl)cc1)Nc1ccccc1Oc1ccccc1	-9	55*	0	11	13	24	0	-11
COc1cc(NC(=O)CSCc2cnn(-c3ccccc3)c2-n2cccc2)cc(OC)c1	0	37*	-1	23	7	14	-2	-13
Brc1ccc(OCc2nnnn2-c2ccccc2)cc1	-9	80*	0	-1	2	64*	0	-13
O=C1C=C(c2cc(Cl)cc(Cl)c2)C[C@@H](c2ccc(F)cc2)C1	0	48*	-3	18	13	22	0	6
COc1ccc(CCNC(=O)c2cc3cc(F)ccc3nc2C)cc1OC	1	2	0	-9	2	/	/	/
O=C(CN1CCN(C(=O)C2CCN(C(=O)/C=C/c3ccccc3)CC2)CC1)Nc1ccc(F)cc1	5	62*	/	6	/	28	0	8
COc1ccc(S(=O)(=O)N2CCN(C(=O)COc3ccc(C)c(C)c3)CC2)cc1OC	6	77*	3	3	-7	32	-2	-12
Cc1ccc(-n2ncc3c(N4CCCC4)ncnc32)c(C)c1	0	-2	-2	-1	4	/	/	/
Oc1ccccc1/C=N/Nc1nn[nH]n1	-11	-9	8	-5	-16	/	/	/
CCCCN(C(=O)c1cc2c(s1)CCC2)c1c(N)n(CCC)c(=O)[nH]c1=O	-2	4	7	-4	9	/	/	/
CC(C)c1ccc(C(=O)NCc2ccc(Cl)cc2)cc1	2	61*	-3	16	5	33	0	-10
Cc1ccc(N(C)C(=O)N2CCN(S(=O)(=O)c3ccc4ccccc4c3)CC2)cc1	-8	45*	-5	-11	-4	21	0	7
O=C1NN=C(c2ccc(Br)cc2)CC1c1ccc(Cl)cc1 (stereo unspecified)	10	74*	-3	10	-4	52*	-2	-2
CC(=O)Nc1ccc(S(=O)(=O)Oc2ccc3c(c2)C(C)=CC(C)(C)N3)cc1	/	/	5	/	-36	/	/	/
O=C(Nc1ccnc(-c2cccnc2)n1)c1ccc(Cl)c(Cl)c1	3	46*	-3	5	18	7	1	3
NS(=O)(=O)c1ccc(N/N=C/c2cn(-c3ccccc3)nc2-c2ccccc2)c([N+](=O)[O-])c1	3	16	-3	11	3	/	/	/
